Laboratory results from ChEMBL document CHEMBL1131110, “Deoxyadenosine bisphosphate derivatives as potent antagonists at P2Y1 receptors” (J Med Chem, 1998).
pEC50, pIC50: −log10 of the molar value. The source made the active and inactive calls. The rule behind the calls is not given here.

What was measured:
[1] = target: P2Y purinoceptor 1 (Meleagris gallopavo) (UniProt P49652); assay: Agonist activity at P2Y1 receptor measured as capacity to stimulate phospholipase C in turkey erythrocyte membranes; NE=No effect; type: functional, cell membranes
Procedure, shortened: (§1)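 Turkey erythrocytes labelled with 2-[3H]myo-inositol in inositol-free DMEM for 18–24 h at 37 °C, 5% CO2. Ghosts made by hypotonic lysis. Labelled ghosts (~175 μg protein) incubated 5 min at 30 °C with 1 μM GTPγS and test nucleotide at pH 7.0 (HEPES, KCl, CaCl2, MgSO4, EGTA). Total [3H]inositol phosphates measured by anion-exchange chromatography. EC50 from four-parameter logistic fit. Efficacy is relative to a maximal 2-MeSATP response in the same experiment.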

[2] = target: P2Y purinoceptor 1 (Meleagris gallopavo) (UniProt P49652); assay: Antagonist activity at P2Y1 receptor measured as capacity to inhibit phospholipase C stimulation elicited by 10 nM 2-MeSATP; NE=No effect; type: functional
Procedure, shortened: (§2)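 The PLC assay uses [3H]inositol-labelled turkey erythrocyte ghosts (~175 μg protein) in HEPES buffer, pH 7.0, with 1 μM GTPγS. Ghosts are incubated 5 min at 30 °C with 10 nM 2-MeSATP plus graded analogue concentrations. [3H]inositol phosphates are separated by anion exchange. IC50 is the concentration inhibiting 50% of the 2-MeSATP response. Maximal inhibition is 100 minus residual stimulation at the top concentration. Each curve was run at least 3 times in duplicate or triplicate.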

[3] = target: P2Y purinoceptor 1 (Meleagris gallopavo) (UniProt P49652); assay: Antagonist activity at P2Y1 receptor measured as capacity to inhibit phospholipase C stimulation elicited by 10 nM 2-MeSATP; type: functional; procedure, shortened: as §2
P2Y purinoceptor 1 [4] = target: T1, P2Y purinoceptor 1 (Meleagris gallopavo, UniProt P49652); assay: Antagonist activity at P2Y1 receptor measured as capacity to inhibit 50% of phospholipase C stimulation elicited by 10 nM 2-MeSATP; type: functional
Procedure, shortened: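 Ghosts are incubated 5 min at 30 °C with 10 nM 2-MeSATP plus graded analogue concentrations. [3H]inositol phosphates are separated by anion exchange. Maximal inhibition is 100 minus residual stimulation at the top concentration. Each curve was run at least 3 times in duplicate or triplicate.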

[5] = target: P2Y purinoceptor 1 (Meleagris gallopavo) (UniProt P49652); assay: Agonist activity at P2Y1 receptor measured as capacity to stimulate phospholipase C in turkey erythrocyte membranes; type: functional, cell membranes; procedure, shortened: as §1
P2Y purinoceptor 1 [6] = target: T1, P2Y purinoceptor 1; assay: Agonist activity at P2Y1 receptor measured as capacity to stimulate 50% phospholipase C in turkey erythrocyte membranes; type: functional, cell membranes; procedure, shortened: as §1
[7] = target: P2Y purinoceptor 1 (Meleagris gallopavo) (UniProt P49652); assay: Agonist activity at P2Y1 receptor measured as capacity to stimulate phospholipase C in turkey erythrocyte membranes; No effect or small inhibition; type: functional, cell membranes; procedure, shortened: as §1
[8] = target: P2Y purinoceptor 1 (Meleagris gallopavo) (UniProt P49652); assay: Antagonist activity at P2Y1 receptor measured as capacity to inhibit phospholipase C stimulation elicited by 10 nM 2-MeSATP; No effect or small inhibition; type: functional; procedure, shortened: as §2
[9] = target: P2Y purinoceptor 1 (Meleagris gallopavo) (UniProt P49652); assay: Antagonist activity at P2Y1 receptor measured as capacity to inhibit phospholipase C stimulation elicited by 10 nM 2-MeSATP; Small inhibition at 30-100 uM; type: functional; settings: filed as antagonist; procedure, shortened: as §2

T1 sequence (P49652 whole entry): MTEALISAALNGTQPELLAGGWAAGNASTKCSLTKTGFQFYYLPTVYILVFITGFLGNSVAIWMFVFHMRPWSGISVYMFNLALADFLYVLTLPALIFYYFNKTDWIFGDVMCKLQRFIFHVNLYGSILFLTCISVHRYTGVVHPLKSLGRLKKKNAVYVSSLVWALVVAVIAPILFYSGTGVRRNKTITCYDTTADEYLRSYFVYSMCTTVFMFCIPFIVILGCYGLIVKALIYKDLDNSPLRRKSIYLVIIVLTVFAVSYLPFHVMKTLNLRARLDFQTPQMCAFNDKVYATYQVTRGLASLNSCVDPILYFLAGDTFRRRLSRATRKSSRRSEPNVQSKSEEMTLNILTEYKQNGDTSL
Sequence of P2Y purinoceptor 1 (Meleagris gallopavo) (P49652 whole entry): as above

SMILES | Max increase [1] | Max inhibition [3] | pIC50 (P2Y purinoceptor 1 [4]) | Max increase [5] | pEC50 (P2Y purinoceptor 1 [6]) | also measured
Nc1ncnc2c1ncn2C1OC(CCl)CC1OP(=O)(O)O (stereo not given) | inactive |  |  |  |  | Max inhibition [2]: inactive
Nc1ncnc2c1nc(Br)n2[C@H]1C[C@H](OP(=O)(O)O)[C@@H](COP(=O)(O)O)O1 | inactive | 100% | 4.44 |  |  | 
Nc1ncnc2c1ncn2C1OC(COP(=O)(O)O)CC1OP(=O)(O)O (stereo not given) |  | 81% | 4.96 | 16% | 5.08 | 
O=P(O)(O)OC[C@H]1O[C@@H](n2cnc3c(Cl)ncnc32)C[C@@H]1OP(=O)(O)O |  |  |  |  |  | Max increase [7]: inactive; Max inhibition [8]: inactive
NCCCCCCNc1ncnc2c1ncn2[C@@H]1O[C@H](COP(=O)(O)O)[C@@H](O)[C@H]1OP(=O)(O)O | inactive |  |  |  |  | Max inhibition [2]: inactive
Nc1nc(Cl)nc2c1ncn2[C@H]1C[C@H](OP(=O)(O)O)[C@@H](COP(=O)(O)O)O1 |  | 80% | 5.70 | 19% | 6.19 | 
Nc1ncnc2c1ncn2[C@@H]1O[C@H](COP(=O)(O)O)[C@H]2OP(=O)(O)O[C@H]21 |  | 73% |  | 43% |  | 
Nc1ncnc2c1ncn2C1O[C@H](COP(=O)(O)OP(=O)(O)OC2O[C@H](CO)[C@@H](O)[C@H]2O)[C@@H](O)[C@H]1OP(=O)(O)O (stereo not given in full) |  | 50% | < 4.00 | 50% | < 4.00 | 
C[n+]1cnc2c(ncn2[C@H]2C[C@H](OP(=O)(O)O)[C@@H](COP(=O)(O)O)O2)c1N | inactive | 100% | 4.26 |  |  | 
Nc1ncnc2c1ncn2[C@H]1C[C@H](OP(=O)(O)O)[C@@H](COP(=O)(O)O)O1 |  | 87% | 5.24 | 12% | 5.20 | 
CN(C)c1ncnc2c1ncn2[C@H]1C[C@H](OP(=O)(O)O)[C@@H](COP(=O)(O)O)O1 | inactive | 70% | 4.33 |  |  | 
O=c1[nH]cnc2c1ncn2[C@H]1C[C@H](OP(=O)(O)O)[C@@H](COP(=O)(O)O)O1 | inactive |  |  |  |  | Max inhibition [9]: Partial antagonist
CC(C)(COP(=O)(O)OP(=O)(O)OC[C@H]1O[C@@H](n2cnc3c(N)ncnc32)[C@H](OP(=O)(O)O)[C@@H]1O)C(O)C(=O)NCCC(=O)NCCS (stereo not given in full) |  | 72% | 4.14 | 43% | < 4.00 | 
CO[C@@H]1[C@H](OP(=O)(O)O)[C@@H](COP(=O)(O)O)O[C@H]1n1cnc2c(N)ncnc21 |  | 65% | 4.91 | 35% | 4.89 | 
CCNc1ncnc2c1ncn2[C@H]1C[C@H](OP(=O)(O)O)[C@@H](COP(=O)(O)O)O1 | inactive | 100% | 5.97 |  |  | 
CCCNc1ncnc2c1ncn2[C@H]1C[C@H](OP(=O)(O)O)[C@@H](COP(=O)(O)O)O1 | inactive |  |  |  |  | Max inhibition [9]: Partial antagonist
Nc1ncnc2c1ncn2[C@@H]1O[C@H](COP(=O)(O)O)[C@@H](O)[C@H]1OP(=O)(O)O |  | 75% | 5.07 | 25% | 5.86 | 
CSc1ncnc2c1ncn2[C@H]1C[C@H](OP(=O)(O)O)[C@@H](COP(=O)(O)O)O1 | inactive | 78% | 4.54 |  |  | 
CNc1ncnc2c1ncn2C1OC(COP(=O)(O)O)CC1OP(=O)(O)O (stereo not given) |  | 90% | 6.49 | 13% |  | 
Nc1ncnc2c1ncn2[C@@H]1O[C@H](COP(=O)(O)O)[C@H]2O[P@](=O)(O)O[C@H]21 |  |  | 4.90 |  | 4.39 | 
O=P(O)(O)OC[C@H]1O[C@@H](n2cnc3c2ncn2ccnc32)C[C@@H]1OP(=O)(O)O | inactive |  |  |  |  | Max inhibition [2]: inactive
Nc1ncnc2c1ncn2[C@@H]1O[C@H](COP(=O)(O)O)[C@@H](OP(=O)(O)O)[C@H]1O |  | 77% | 5.38 | 21% | 5.89 | 
CSc1nc(N)c2ncn([C@H]3C[C@H](OP(=O)(O)O)[C@@H](COP(=O)(O)O)O3)c2n1 |  | 77% | 5.68 | 22% | 6.26 | 
O=C(Nc1ncnc2c1ncn2[C@H]1C[C@H](OP(=O)(O)O)[C@@H](COP(=O)(O)O)O1)c1ccccc1 | inactive |  |  |  |  | Max inhibition [2]: inactive
Nc1ncnc2c1ncn2[C@H]1C[C@H](OP(O)(O)=S)[C@@H](COP(O)(O)=S)O1 |  | 91% | 4.06 | 9% |  | 
